# ARNT TACC3 PPI – disruptors of human ARNT/TACC3 interaction | inhibition, % at 9.99 µM | 0.66% of 390,000 active | Q9Y6A5 | AlphaScreen His-ARNT PAS-B/GST-TACC3 binding, luminescence; TACC3 fragment carries E629A point mutation | AID 623870;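 active = mean inhibition of replicates at least 50% and at least half of replicates each reaching 50%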;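 also: 0% = complete ARNT plus TACC3 wells and 100% = ARNT alone without TACC3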
# Xi reactivation – activators of X-chromosome reactivation in mouse fibroblasts. XiGFP mouse fibroblasts, % GFP-positive cells imaging, 3 d; cells co-treated with 5-aza-dC sensitizer; scaled so ellipticine positive control = 100%. activation, % at 7.58 µM. 0.055% of 360,000 active;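 active = mean normalized replicate activation at least 10% and every replicate at or above 10%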;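 also: 0% = median of on-plate neutral control wells and 100% = ellipticine 6 µM median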
#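 Assay system: SV40-immortalized XiGFP fibroblast cells, line 68-5-11; buffer or medium: DMEM plus 5-aza-dC sensitizer; compound: one concentration, pinned; timing: compounds 3 days, fix/stain 15 min at room temperature; benchmarks: positive control ellipticine, 6 µM final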
# HGIII-sPLA2 inh – Blocks human group III sPLA2 activity | Q9NZ20 | AID 743126 | 0.56% of 370,000 active | QFRET BODIPY PC-A2 liposome hydrolysis, fluorescence | inhibition, % at 12.2 µM;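 active = inhibition above mean plus 3 SD of compounds lying within the high and low control bounds, cut at about 19% in these data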;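 also: 0% = median of test compound wells and 100% = no enzyme DMSO wells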
# NSD2 HMT inh – blocks human histone methyltransferase NSD2; O96028; 0.54% of 310,000 active; AID 743445; NSD2 peptide methylation, AlphaScreen, 120 min; inhibition, % at 12.5 µM; in the data active = inhibition above about 50%
# SR-BI DiI-HDL act – SR-BI HDL lipid transfer activation; activation, % at 12.5 µM; 0.096% of 320,000 active; AID 504775; CHO ldlA[mSR-BI] cells, DiI-HDL uptake fluorescence, 3 h; 100 = double the neutral-control signal;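 active = mean replicate activation of at least 60% and every replicate at or above 60%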;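 also: 0% = median plate neutral-control signal and 100% = twice that signal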
#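 Test system: SR-BI-overexpressing, LDLR-lacking CHO cells; Medium: Ham's F12 with 0.5% BSA, HEPES 25 mM, pH 7.4; Schedule: 3 h, 37 °C; Technique: bottom-read fluorescence, 550/595 nm.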
# SR-BI DiI inh – mouse SR-BI HDL lipid transfer inhibition; inhibition, % at 12.5 µM; Q61009; AID 488896; ldlA[mSR-BI] CHO cells, DiI-HDL uptake fluorescence, 3 h; 0.96% of 320,000 active;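 active = mean replicate inhibition of at least 70% and a set share of replicates each scoring 70 or more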;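 also: 0% = median of neutral control wells and 100% = median of positive control wells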
# hGIII sPLA2 conf – human GIII-sPLA2 inhibition, confirmation. shares compounds with HGIII-sPLA2 inh. AID 743280. inhibition, % at 12.2 µM. 34% of 2,000 active. recombinant hGIII-sPLA2, BODIPY PC-A2 QFRET fluorescence;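 active = mean inhibition across triplicates above the hit cutoff set in the earlier primary screen, cut at about 19% in these data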;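 also: 0% = enzyme with DMSO and 100% = DMSO wells lacking enzyme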
# 535nm interf – optically interferes with 535nm fluorescence in sPLA2 counter-screen | shares compounds with HGIII-sPLA2 inh | BODIPY FL product fluorescence interference, QFRET | 8.5% of 2,000 active | inhibition, % at 12.2 µM | AID 743282;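 active = average inhibition above the solvent-only control mean plus 3 SD, cut at about 6% in these data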;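 also: 0% = DMSO with substrate plus product and 100% = DMSO with substrate alone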
# 535nm interf DR – counter-screen for HGIII-sPLA2 inhibitors: 535nm fluorescence interference, dose response; shares compounds with HGIII-sPLA2 inh; BODIPY FL product fluorescence interference, cell-free; IC50, µM; 240 tested, under 10 active; AID 743455;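 active = IC50 at or below 10 µM; inactive = IC50 above 10 µM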
# An asterisk follows results filed as active; nt = no result shown. This is a sample that favours compounds with a hit; in the whole collection about 2% have one here.
SMILES,ARNT TACC3 PPI,Xi reactivation,HGIII-sPLA2 inh,NSD2 HMT inh,SR-BI DiI-HDL act,SR-BI DiI inh,hGIII sPLA2 conf,535nm interf,others
C/C(=N\NC(=S)NCc1ccccc1)c1ccc2ccccc2c1,-16,0,19*,-2,-19,19,0,2,
S=C(NCC1CCCO1)Nc1ccc(Cl)cc1Cl (configuration not stated),nt,0,25*,-1,45,-45,3,-4,
CC(C)C(=O)NC(c1ccc(Cl)cc1Cl)c1ccc2cccnc2c1O (configuration not stated),20,0,25*,0,-21,21,32*,0,
COc1ccc(C(NC(=O)C(C)C)c2ccc3cccnc3c2O)cc1 (configuration not stated),39,0,23*,35,-1,1,19*,-14,
CCc1nc2c(OCC(=O)C(C)(C)C)cccn2c1N(C)C(=O)C1CC1,nt,3,0,-1,nt,nt,nt,nt,
O=C(c1cc(-c2ccc(Br)cc2)on1)N1CCCCCC1,1,0,-1,6,19,-19,nt,nt,
O=C(O)C(C/C(=N/O)c1ccc(Br)cc1)P(=O)(c1ccccc1)c1ccccc1 (configuration not stated),4,0,21*,14,22,-22,2,-7,
Cc1ccc(C(=O)NC2CCCC2)cc1S(=O)(=O)N1CCCCC1,-4,0,6,-6,nt,-8,nt,nt,
CN(C)c1ccc(NC(=O)c2cccc(C(=O)Nc3ccc(N(C)C)cc3)n2)cc1,-1,nt,28*,3,-69,69,36*,-11,535nm interf DR=>122
Cc1noc(C)c1NC(=O)N(C)C[C@@H]1OCc2cnnn2CCCC(=O)N([C@@H](C)CO)C[C@H]1C,0,0,5,nt,nt,nt,nt,nt,
CC(C)N1CCC(N2CCN(C/C=C/c3ccc(F)cc3)CC2CCO)CC1 (configuration not stated),1,0,20*,0,7,-7,1,-9,
Cc1nnsc1-c1onc(C)c1C(=O)Nc1cc(Cl)cc(Cl)c1,1,0,-6,22,-42,42,nt,nt,
COC(=O)C1(C(=O)OC)CCCCN(S(=O)(=O)c2ccc(C)cc2)CCC1,nt,0,4,nt,nt,nt,nt,nt,
CC(=O)N1CCOc2ccc(S(=O)(=O)NCCc3ccc(S(N)(=O)=O)cc3)cc21,-22,0,-2,2,5,-5,nt,nt,
CCC(=O)NC(c1ccco1)c1cc(Br)c2cccnc2c1O (configuration not stated),nt,0,23*,nt,nt,nt,16,-8,
CC(C)NC(=O)N(C)C[C@@H]1Oc2c(NS(C)(=O)=O)cccc2C(=O)N([C@@H](C)CO)C[C@H]1C,-9,-1,nt,nt,nt,nt,nt,nt,
COc1ccc(NC(=O)c2cc(C(C)C)on2)c(OC)c1,-5,0,-4,nt,nt,nt,nt,nt,
O=C(NNC(=S)NCc1ccccc1)c1ccccc1OC(F)F,-10,0,20*,0,14,-14,31*,3,535nm interf DR=>122
CN(C)CCCNC(=O)C[C@H]1C=C[C@@H](NS(=O)(=O)c2ccccc2)[C@@H](CO)O1,-5,0,nt,nt,nt,nt,nt,nt,
Cc1ccc(S(=O)(=O)N(C)C[C@H]2OCCCC[C@@H](C)Oc3ccc(NC(=O)CCCCCC(=O)Nc4ccccc4N)cc3C(=O)N([C@H](C)CO)C[C@@H]2C)cc1,nt,0,nt,nt,nt,nt,nt,nt,
S=c1[nH]nc(-c2ccc(Cl)cc2Cl)n1Cc1ccccc1,3,0,20*,16,14,-14,28*,0,535nm interf DR=>122
Cn1c(-c2cccc3ccccc23)n[nH]c1=S,nt,0,20*,1,10,-10,5,-4,
CN1CC2C(c3ccc(Br)cc3)C(C1)N2S(C)(=O)=O (configuration not stated),nt,0,nt,nt,nt,nt,nt,nt,
COc1cc(CNCc2ccccn2)ccc1OCc1ccc(Cl)c(Cl)c1,42,0,0,20,-32,32,nt,nt,
COC(=O)c1ccc(NC(=O)CCN2CCOCC2)cc1,0,0,22*,-1,13,-13,-11,-4,
SMILES,ARNT TACC3 PPI,Xi reactivation,HGIII-sPLA2 inh,NSD2 HMT inh,SR-BI DiI-HDL act,SR-BI DiI inh,hGIII sPLA2 conf,535nm interf,others
CC(CSc1nnnn1-c1ccccc1)Cn1c(N2CCCC2)nc2c1c(=O)[nH]c(=O)n2C (configuration not stated),1,0,21*,0,-10,10,0,-21,
CCCC(=O)NC(c1ccccc1Cl)c1ccc2cccnc2c1O (configuration not stated),-6,0,30*,-2,-3,3,26*,1,
COc1cc(CC(=O)Nc2nc(-c3ccccc3)c(C(C)=O)s2)cc(OC)c1OC,4,0,-19,-5,4,-4,nt,nt,
O=C(Cc1nnc(NC(=O)c2ccccc2)s1)N/N=C/c1cccc(O)c1,-5,0,-34,1,-46,46,nt,nt,
Fc1ccc(N2CCN(C3=Nc4ccccc4Sc4ccccc43)CC2)cc1,nt,nt,12,nt,nt,nt,nt,nt,
CC(CCl)n1c(=O)c2ccccc2n1C(=O)c1ccccc1 (configuration not stated),nt,0,24*,nt,nt,nt,4,-10,
COC(=O)c1ccc(/C=C/c2c(-c3ccc(OC)cc3)oc3ccccc23)cc1,5,0,-2,nt,5,-5,nt,nt,
Cc1csc(N(C(=O)Cc2ccccc2F)c2ccccc2)n1,1,0,20*,-1,34,-34,-3,-12,
Cc1ccc(S(=O)(=O)CCC(=O)Nc2nc(-c3cccnc3)cs2)cc1,nt,0,-1,11,10,-10,nt,nt,
Cc1ccc(S(=O)(=O)N[C@@H]2C=C[C@@H](CC(=O)NCCN3CCCCC3)O[C@H]2CO)cc1,0,0,nt,nt,nt,nt,nt,nt,
Cc1cccc(C(=O)NC(=S)NNC(=O)c2ccc(Cl)cc2)c1,1,0,24*,14,-10,10,40*,5,535nm interf DR=>122
Cc1ccc(C)c(NC(=O)NNC(=O)c2cc3ccccc3cc2O)c1,-1,0,22*,0,-47,47,22*,3,
COc1ccc2c(c1)C1NC(=S)NC(C)(O2)C1C(=O)Nc1ccc(Cl)cc1 (configuration not stated),-4,0,20*,4,-80,80*,15,-3,
Cc1cccc(N=C2C(=O)Nc3c(Cl)cccc32)c1,-2,0,0,3,46,-46,nt,nt,
O=c1cc(-c2ccccc2)[nH]n1-c1nc2ccccc2[nH]1,nt,nt,19*,-4,nt,nt,14,-1,
